Reference: ChEMBL document CHEMBL1143133, “Discovery of a dopamine D4 selective PET ligand candidate taking advantage of a click chemistry based REM linker” (Bioorg Med Chem Lett, 2008)

Legend:
[1] = target: T1, D(3) dopamine receptor (Homo sapiens, UniProt P35462); test: Displacement of [3H]spiperone from human cloned dopamine D3 receptor at 100 uM
[2] = target: T2, D(2) dopamine receptor (Homo sapiens, UniProt P14416); test: Displacement of [3H][…] from human cloned dopamine D2 long receptor at 100 uM
T2 sequence (P14416 whole entry): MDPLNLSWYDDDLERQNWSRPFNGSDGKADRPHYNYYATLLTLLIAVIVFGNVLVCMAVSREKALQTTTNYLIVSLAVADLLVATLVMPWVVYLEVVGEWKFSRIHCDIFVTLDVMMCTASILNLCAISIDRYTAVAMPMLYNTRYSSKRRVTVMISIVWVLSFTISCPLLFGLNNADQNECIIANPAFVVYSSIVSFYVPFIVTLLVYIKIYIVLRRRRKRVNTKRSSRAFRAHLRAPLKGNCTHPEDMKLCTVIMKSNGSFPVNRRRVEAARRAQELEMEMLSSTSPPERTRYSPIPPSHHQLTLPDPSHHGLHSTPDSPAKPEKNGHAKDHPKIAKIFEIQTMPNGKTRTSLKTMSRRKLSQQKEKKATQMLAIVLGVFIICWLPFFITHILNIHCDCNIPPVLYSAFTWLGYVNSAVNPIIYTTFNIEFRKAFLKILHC

[3] = target: T3, D(4) dopamine receptor (Homo sapiens) (UniProt P21917); test: Displacement of [3H]spiperone from human cloned dopamine D4 receptor at 100 uM
T3 sequence (whole entry): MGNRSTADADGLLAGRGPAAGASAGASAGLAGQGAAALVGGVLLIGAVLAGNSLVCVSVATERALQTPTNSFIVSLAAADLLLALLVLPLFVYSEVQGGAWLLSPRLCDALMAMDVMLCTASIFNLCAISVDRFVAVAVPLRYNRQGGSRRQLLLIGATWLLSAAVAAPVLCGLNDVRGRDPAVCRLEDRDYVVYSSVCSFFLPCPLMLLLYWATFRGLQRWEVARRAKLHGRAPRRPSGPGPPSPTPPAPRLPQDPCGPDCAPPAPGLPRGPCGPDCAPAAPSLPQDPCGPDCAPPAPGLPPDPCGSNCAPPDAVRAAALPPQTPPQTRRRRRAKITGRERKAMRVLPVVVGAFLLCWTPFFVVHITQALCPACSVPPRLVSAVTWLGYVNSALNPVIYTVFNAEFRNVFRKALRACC

[4] = target: 5-hydroxytryptamine receptor 2A (Sus scrofa, UniProt P50129); test: Displacement of [3H]ketanserin from pig cortical membrane 5HT2 receptor
Sequence of 5-hydroxytryptamine receptor 2A (P50129 whole entry): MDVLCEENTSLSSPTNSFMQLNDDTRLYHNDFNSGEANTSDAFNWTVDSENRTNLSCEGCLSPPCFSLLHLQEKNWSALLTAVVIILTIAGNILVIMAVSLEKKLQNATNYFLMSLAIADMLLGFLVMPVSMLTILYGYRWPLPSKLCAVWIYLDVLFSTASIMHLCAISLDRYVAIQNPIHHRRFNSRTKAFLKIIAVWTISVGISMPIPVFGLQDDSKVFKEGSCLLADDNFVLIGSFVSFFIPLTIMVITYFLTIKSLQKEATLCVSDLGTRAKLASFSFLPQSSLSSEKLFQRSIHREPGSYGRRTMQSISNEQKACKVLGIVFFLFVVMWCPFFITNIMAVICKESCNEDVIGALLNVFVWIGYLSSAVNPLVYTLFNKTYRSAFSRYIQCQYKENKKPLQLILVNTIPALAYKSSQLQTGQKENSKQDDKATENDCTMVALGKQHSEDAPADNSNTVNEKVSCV
Method in brief: (§1)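 Porcine cortical membranes with selective radioligands: [³H]8-OH-DPAT or [³H][…] for 5-HT1A, [³H]ketanserin for 5-HT2, and [³H]prazosin for α1. Ki (nM) is the mean of 2–4 experiments, each in triplicate.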

[5] = Binding affinity to pig cortical membrane 5HT1A receptor; set-up: species or system Sus scrofa; method in brief: as §1
[6] = target: D(1A) dopamine receptor (Sus scrofa, UniProt P50130); test: Binding affinity to pig cortical membrane dopamine D1 receptor
Sequence of D(1A) dopamine receptor (P50130 whole entry): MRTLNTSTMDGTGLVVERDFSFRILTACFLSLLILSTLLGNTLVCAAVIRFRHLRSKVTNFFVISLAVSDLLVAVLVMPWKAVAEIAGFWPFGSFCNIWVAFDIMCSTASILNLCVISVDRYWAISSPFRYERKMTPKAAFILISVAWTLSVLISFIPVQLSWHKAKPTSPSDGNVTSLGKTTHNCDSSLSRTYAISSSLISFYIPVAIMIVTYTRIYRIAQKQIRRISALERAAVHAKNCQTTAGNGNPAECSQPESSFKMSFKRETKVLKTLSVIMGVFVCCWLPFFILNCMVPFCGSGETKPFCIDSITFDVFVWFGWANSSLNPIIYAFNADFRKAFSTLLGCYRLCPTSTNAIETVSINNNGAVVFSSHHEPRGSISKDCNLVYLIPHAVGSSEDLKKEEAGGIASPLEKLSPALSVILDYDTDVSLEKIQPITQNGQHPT
Method in brief: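 Porcine D1 receptor binding: displacement of [³H]SCH23390, screened with test compound at 10 μM, 100 nM and 1 nM. Ki (nM) is the mean of 2–4 experiments, each in triplicate.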

[7] = Displacement of [3H]prazosin from pig cortical membrane adrenergic alpha-1 receptor; set-up: species or system Sus scrofa; method in brief: as §1
[8] = target: T2, D(2) dopamine receptor; test: Binding affinity to human dopamine D2 long receptor
Method in brief: (§2)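 Competition radioligand binding at human dopamine receptors: displacement of [³H]spiperone from D2long, D3 and D4.4, screened with test compound at 10 μM, 100 nM and 1 nM. Ki values in nM are means of 2–4 experiments, each run in triplicate.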

[9] = target: T4, D(4) dopamine receptor (Homo sapiens, UniProt P21917); test: Binding affinity to human dopamine D4.4 receptor; method in brief: as §2
T4 sequence (P21917 whole entry): T3 sequence (whole entry)

[10] = target: T1, D(3) dopamine receptor; test: Binding affinity to human D3 receptor; method in brief: as §2
[11] = species: Homo sapiens; test: Selectivity for human dopamine D4 receptor over human dopamine D2 receptor
[12] = target: Dopamine receptors; D3 & D4 (Homo sapiens) (UniProt P35462+P21917); test: Selectivity for human dopamine D4 receptor over human dopamine D3 receptor
Sequence of Dopamine receptors; D3 & D4 (Homo sapiens) (P35462 whole entry, looked up, one chain of several): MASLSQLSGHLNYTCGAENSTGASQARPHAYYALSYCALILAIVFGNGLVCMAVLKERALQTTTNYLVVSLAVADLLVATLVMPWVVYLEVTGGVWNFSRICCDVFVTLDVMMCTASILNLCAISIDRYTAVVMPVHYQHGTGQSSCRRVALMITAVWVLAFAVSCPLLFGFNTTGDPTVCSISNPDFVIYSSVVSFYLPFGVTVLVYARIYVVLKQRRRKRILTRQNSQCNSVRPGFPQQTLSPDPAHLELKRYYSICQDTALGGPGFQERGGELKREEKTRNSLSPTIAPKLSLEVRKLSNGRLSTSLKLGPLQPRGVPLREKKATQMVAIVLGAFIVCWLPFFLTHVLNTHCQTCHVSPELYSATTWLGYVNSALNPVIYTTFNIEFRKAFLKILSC

[13] = Distribution coefficient, log D at pH 7.4; type: physicochemical; conditions: octanol/water
Method in brief: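 Lipophilicity determined on the ¹⁸F-labelled radioligand as logD at pH 7.4, n = 6.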

[14] = Stability in human serum at 90 mins; type: ADME, cell-free; conditions: read-out: Stability
Method in brief: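 The ¹⁸F-labelled radioligand was incubated in human serum for 90 min, and intact tracer was quantified by radio-HPLC.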

T1 sequence (P35462 whole entry): as the sequence (P35462 whole entry, looked up, one chain of several) above

N#Cc1ccc(CN2CCN(c3ccc(Cl)c(Cl)c3)CC2)cc1
Activity [1]: -0%
Activity [2]: -0%
Activity [3]: 91%

COc1cccc(CN2CCN(c3cccc(OC)c3)CC2)c1
Activity [1]: 9%
Activity [2]: -0%
Activity [3]: 46%

Cc1ccc(N2CCN(Cc3ccccc3Br)CC2)cc1
Activity [1]: 16%
Activity [2]: 6%
Activity [3]: 7%

COc1cccc(N2CCN(Cc3ccccc3Br)CC2)c1
Activity [1]: -0%
Activity [2]: 2%
Activity [3]: 4%

Clc1ccc(N2CCN(Cc3cc4ccccn4n3)CC2)cc1
Ki [4]: 0.9 µM
Ki [5]: 1.7 µM
Ki [6]: 5.5 µM
Ki [7]: 0.27 µM

COc1cccc(CN2CCN(c3ccccc3OC)CC2)c1
Activity [1]: 39%
Activity [2]: 6%
Activity [3]: 26%

COc1cccc(CN2CCN(c3ccc(F)cc3)CC2)c1
Activity [1]: -0%
Activity [2]: 2%
Activity [3]: 18%

N#Cc1ccc(CN2CCN(c3ccccc3Cl)CC2)cc1
Activity [1]: 2%
Activity [2]: 2%
Activity [3]: 73%

FCCOc1cccc(CN2CCN(c3ccc(Cl)cc3)CC2)c1
Ki [4]: 0.98 µM
Ki [8]: 0.59 µM
Ki [5]: 3.3 µM
Ki [6]: 5.1 µM
Ki [7]: 0.19 µM
Ki [9]: 0.082 µM
Ki [10]: 1.1 µM

Clc1ccc(N2CCN(Cc3ccccc3Br)CC2)cc1Cl
Activity [1]: 14%
Activity [2]: 10%
Activity [3]: -0%

COc1cccc(CN2CCN(c3ccc(C)cc3)CC2)c1
Activity [1]: 39%
Activity [2]: 6%
Activity [3]: 45%

N#Cc1ccc(CN2CCN(c3ccc(F)cc3)CC2)cc1
Activity [1]: 15%
Activity [2]: -0%
Activity [3]: 47%

Clc1ccccc1N1CCN(Cc2ccccc2Br)CC1
Activity [1]: 4%
Activity [2]: -0%
Activity [3]: 9%

COc1ccccc1N1CCN(Cc2ccc(OCCF)cc2)CC1
Ki [4]: 5.4 µM
Ki [8]: 0.12 µM
Ki [6]: 3.4 µM
Ki [7]: 0.047 µM
Ki [9]: 0.0037 µM
Ki [10]: 0.077 µM

COc1cccc(CN2CCN(c3ccccc3Cl)CC2)c1
Activity [1]: 13%
Activity [2]: 4%
Activity [3]: 55%

COc1cc(CN2CCN(c3ccccc3OC)CC2)ccc1OCCF
Ki [4]: 2.1 µM
Ki [8]: 0.31 µM
Ki [5]: 0.1 µM
Ki [6]: 5.4 µM
Ki [7]: 0.021 µM
Ki [9]: 0.0018 µM
Ki [10]: 1.1 µM

Cc1ccc(N2CCN(Cc3ccc(C#N)cc3)CC2)cc1
Activity [1]: 4%
Activity [2]: -0%
Activity [3]: 59%

COc1cc(CN2CCN(c3ccc(Cl)cc3)CC2)c(OCCF)cc1OC
Ki [4]: 0.1 µM
Ki [8]: 0.76 µM
Ki [5]: 2.8 µM
Ki [6]: 3.5 µM
Ratio Ki [11]: 450
Ki [7]: 0.0044 µM
Ki [9]: 0.0017 µM
Ratio Ki [12]: 2300
Ki [10]: 3.9 µM

COc1cc(CN2CCN(c3ccccc3OC)CC2)c(OCCF)cc1OC
Ki [4]: 0.28 µM
Ki [8]: 0.094 µM
Ki [5]: 0.1 µM
Ki [6]: 6.8 µM
Ki [7]: 0.013 µM
Ki [9]: 0.0013 µM
Ki [10]: 0.33 µM

COc1cc(CN2CCN(c3ccc(Cl)cc3)CC2)c(OCC[18F])cc1OC
logD [13]: 2.8
remaining at 1.5 h [14]: > 95%

COc1ccccc1N1CCN(Cc2cccc(OCCF)c2)CC1
Ki [4]: 1.9 µM
Ki [8]: 0.057 µM
Ki [5]: 0.032 µM
Ki [6]: 5.2 µM
Ki [7]: 0.036 µM
Ki [9]: 0.0016 µM
Ki [10]: 0.27 µM

COc1cc(CN2CCN(c3ccc(Cl)cc3)CC2)ccc1OCCF
Ki [4]: 0.85 µM
Ki [8]: 21 µM
Ki [5]: 18 µM
Ki [6]: 5.7 µM
Ratio Ki [11]: 1750
Ki [7]: 0.018 µM
Ki [9]: 0.012 µM
Ki [10]: 4.9 µM

COc1cccc(CN2CCN(c3ccc(Cl)c(Cl)c3)CC2)c1
Activity [1]: 2%
Activity [2]: 9%
Activity [3]: 92%

COc1cccc(N2CCN(Cc3ccc(C#N)cc3)CC2)c1
Activity [1]: 6%
Activity [2]: 2%
Activity [3]: 69%

COc1ccccc1N1CCN(Cc2ccccc2Br)CC1
Activity [1]: 21%
Activity [2]: 9%
Activity [3]: 44%

Fc1ccc(N2CCN(Cc3ccccc3Br)CC2)cc1
Activity [1]: 1%
Activity [2]: 1%
Activity [3]: 4%

FCCOc1ccc(CN2CCN(c3ccc(Cl)cc3)CC2)cc1
Ki [4]: 1.8 µM
Ki [8]: 1.1 µM
Ki [5]: 5.2 µM
Ki [6]: 1.4 µM
Ki [7]: 0.16 µM
Ki [9]: 0.05 µM
Ki [10]: 1.1 µM

COc1ccccc1N1CCN(Cc2ccc(C#N)cc2)CC1
Activity [1]: 5%
Activity [2]: 4%
Activity [3]: 82%
